Experiment [1] has as its target Proto-oncogene tyrosine-protein kinase Src (Homo sapiens, UniProt P12931). The experiment in a line: Inhibitory activity against binding of Src protein tyrosine kinase SH2 domain to biotinylated EPQY*EEIPI Peptide by ELISA. The essentials: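 It competes with test compounds against biotinylated EPQY*EEIPI (6.0 nM) on streptavidin-coated plates for 1 h at rt. Detection is anti-GST, then AP-conjugated secondary with pNPP at 405 nm. IC50 comes from nonlinear regression, adjusted to the on-plate control peptide.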
For orientation: In an ELISA, binding on a coated surface is turned into a signal by an enzyme label.

The target in experiment [2] is Growth factor receptor-bound protein 2 (Homo sapiens, UniProt P62993). In words: Inhibitory activity against binding of Growth factor receptor bound protein 2 to biotinylated KPFY*VNVEF Peptide by ELISA. Summed up:
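It is competed with test compounds against biotinylated KPFY*VNVEF (4.0 nM) captured on streptavidin plates for 1 h at rt. Bound GST is detected by rabbit anti-GST, then AP anti-rabbit with pNPP, read at 405 nm. IC50 comes from nonlinear regression, normalized to the on-plate control peptide.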

Square brackets hold non-standard residues; d marks the D form. Peptide text beside a SMILES is read from it. * marks the point of attachment. pY = N[C@@H](Cc1ccc(OP(=O)(O)O)cc1)C(=O)O; Propionyl = CCC(=O)*; NHBu = CCCCN* Some results are limits rather than exact numbers.

Our source for the IC50 values is ChEMBL document CHEMBL1132170, “Structural and conformational requirements for high-affinity binding to the SH2 domain of Grb2(1)” (J Med Chem, 1999).

In general, IC50 refers to the midpoint of a concentration-inhibition curve. Low values mean greater potency in that assay, high ones weaker potency in that assay.

Sequence of Growth factor receptor-bound protein 2 (P62993 whole entry): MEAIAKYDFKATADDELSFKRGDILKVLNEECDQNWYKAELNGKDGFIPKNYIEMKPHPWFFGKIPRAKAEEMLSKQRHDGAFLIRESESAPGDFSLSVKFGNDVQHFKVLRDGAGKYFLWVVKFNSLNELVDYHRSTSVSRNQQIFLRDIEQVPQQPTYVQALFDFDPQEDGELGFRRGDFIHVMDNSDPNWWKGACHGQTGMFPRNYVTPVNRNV
Sequence of Proto-oncogene tyrosine-protein kinase Src (P12931 2-536 limits assumed): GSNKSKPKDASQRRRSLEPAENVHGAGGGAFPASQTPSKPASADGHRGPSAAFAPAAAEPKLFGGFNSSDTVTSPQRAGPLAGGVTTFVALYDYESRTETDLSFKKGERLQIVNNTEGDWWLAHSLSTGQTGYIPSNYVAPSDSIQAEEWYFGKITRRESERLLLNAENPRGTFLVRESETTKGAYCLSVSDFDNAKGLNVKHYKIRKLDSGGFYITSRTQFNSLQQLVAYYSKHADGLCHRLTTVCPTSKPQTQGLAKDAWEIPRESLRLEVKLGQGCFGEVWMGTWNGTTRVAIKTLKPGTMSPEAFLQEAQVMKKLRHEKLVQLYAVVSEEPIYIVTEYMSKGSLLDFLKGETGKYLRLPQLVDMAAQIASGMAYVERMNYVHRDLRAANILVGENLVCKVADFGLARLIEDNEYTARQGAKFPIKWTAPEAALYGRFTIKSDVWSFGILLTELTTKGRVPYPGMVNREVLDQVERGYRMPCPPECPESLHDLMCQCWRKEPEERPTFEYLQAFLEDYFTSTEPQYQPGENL

In experiment [1], `CC(C)[C@@H]1NC(=O)[C@H](Cc2ccc(OP(=O)(O)O)cc2)NC(=O)CNC(=O)[C@@H]2CCCN2C(=O)[C@H](C(C)C)NC(=O)[C@H](CC(N)=O)NC1=O` displayed an IC50 of over 100000 nM.

In experiment [2], `CC(C)[C@H]1NC(=O)[C@H](Cc2ccc(OP(=O)(O)O)cc2)NC(=O)CNC(=O)[C@@H]2CCCN2C(=O)[C@@H](C(C)C)NC(=O)[C@H](CC(N)=O)NC1=O` came in with an IC50 of 520 nM.

With `CC(C)[C@H]1NC(=O)[C@H](Cc2ccc(OP(=O)(O)O)cc2)NC(=O)CNC(=O)[C@H]2CCCN2C(=O)[C@@H](C(C)C)NC(=O)[C@H](CC(N)=O)NC1=O`, the results for the IC50 in experiment [2] and in experiment [1] were 10800 nM and over 100000 nM, respectively.

For the compound `CC(C)[C@@H]1NC(=O)[C@H](Cc2ccc(OP(=O)(O)O)cc2)NC(=O)CCCCCCNC(=O)[C@@H]2CCCN2C(=O)[C@H](C(C)C)NC(=O)[C@H](CC(N)=O)NC1=O`, the IC50 in experiment [1] is over 100000 nM.

In experiment [2], `CC(C)[C@H]1NC(=O)[C@H](Cc2ccc(OP(=O)(O)O)cc2)NC(=O)CCCCCCNC(=O)[C@@H]2CCCN2C(=O)[C@@H](C(C)C)NC(=O)[C@H](CC(N)=O)NC1=O` gave an IC50 of 600 nM.

As for `CC(=O)N[C@H]1CCCCNC(=O)[C@H]2CCCN2C(=O)[C@H](C(C)C)NC(=O)[C@@H](CC(N)=O)NC(=O)[C@H](CC(C)C)NC(=O)[C@@H](Cc2ccc(OP(=O)(O)O)cc2)NC1=O`, the IC50 was 1340 nM in experiment [2] and over 150000 nM in experiment [1].

For the compound `CC(=O)N[C@H]1CCCCNC(=O)[C@H]2CCCN2C(=O)[C@H](CC2CCCCC2)NC(=O)[C@@H](CC(N)=O)NC(=O)[C@H](C(C)C)NC(=O)[C@@H](Cc2ccc(OP(=O)(O)O)cc2)NC1=O`, the IC50 in experiment [2] is 110 nM; in experiment [1], over 150000 nM.

Turning to `CC(=O)N[C@@H]1CCCCNC(=O)[C@H]2CCCN2C(=O)[C@H](C(C)C)NC(=O)[C@@H](CC(N)=O)NC(=O)[C@H](C(C)C)NC(=O)[C@@H](Cc2ccc(OP(=O)(O)O)cc2)NC1=O`, the results for the half-maximal inhibitory concentration (IC50) in experiment [2] and in experiment [1] were 180 nM and 73000 nM, respectively.

In experiment [1], `CC(=O)N[C@H]1CSSC[C@@H](C(=O)O)NC(=O)[C@H]2CCCN2C(=O)[C@H](C(C)C)NC(=O)[C@@H](CC(N)=O)NC(=O)[C@H](C(C)C)NC(=O)[C@@H](Cc2ccc(OP(=O)(O)O)cc2)NC1=O` showed an IC50 of 38000 nM.

In experiment [1], `CC(C)[C@@H]1NC(=O)[C@H](Cc2ccc(OP(=O)(O)O)cc2)NC(=O)OCCCCCNC(=O)[C@@H]2CCCN2C(=O)[C@H](C(C)C)NC(=O)[C@H](CC(N)=O)NC1=O` displayed an IC50 of over 100000 nM.

The compound `CC(C)[C@H]1NC(=O)[C@H](Cc2ccc(OP(=O)(O)O)cc2)NC(=O)OCCCCCNC(=O)[C@@H]2CCCN2C(=O)[C@@H](C(C)C)NC(=O)[C@H](CC(N)=O)NC1=O` yielded an IC50 in experiment [2] of 710 nM.

As for `CC(=O)N[C@H]1CCCCNC(=O)[C@H]2CCCN2C(=O)[C@H](C(C)C)NC(=O)[C@@H](CC(N)=O)NC(=O)[C@H](C(C)C)NC(=O)[C@@H](Cc2ccc(OP(=O)(O)O)cc2)NC1=O`, the IC50 is 70 nM in experiment [2] and over 150000 nM in experiment [1].

As to `CC(=O)N[C@H]1CCCCNC(=O)[C@H]2CCCN2C(=O)[C@H](C(C)C)NC(=O)[C@@H](CC(N)=O)NC(=O)[C@H](CC2CCCCC2)NC(=O)[C@@H](Cc2ccc(OP(=O)(O)O)cc2)NC1=O`, the IC50 is 1610 nM in experiment [2] and over 150000 nM in experiment [1].

In experiment [2], `CC(C)[C@H](NC(=O)[C@H](CC(N)=O)NC(=O)[C@@H](NC(=O)[C@H](Cc1ccc(OP(=O)(O)O)cc1)NC(=O)[C@H](Cc1ccccc1)NC(=O)[C@@H]1CCCN1C(=O)[C@@H](N)CCCCN)C(C)C)C(=O)N[C@@H](CCC(=O)O)C(=O)N[C@@H](Cc1ccccc1)C(=O)O` (H-KPF[pY]VNVEF-OH) had an IC50 of 700 nM.

Turning to `CCCCNC(=O)[C@@H]1CCCN1C(=O)[C@@H](NC(=O)[C@H](CC(N)=O)NC(=O)[C@@H](NC(=O)[C@H](Cc1ccc(OP(=O)(O)O)cc1)NC(=O)CC)C(C)C)C(C)C` (Propionyl-[pY]VNVP-NHBu), the IC50 in experiment [2] is 1630 nM; in experiment [1], over 100000 nM.
